Among the data in ChEMBL document CHEMBL2086248, “Synthesis of some novel 1-(2-naphthyl)-2-(imidazol-1-yl)ethanone oxime ester derivatives and evaluation of their anticonvulsant activity” (Eur J Med Chem, 2012) are Activity values, retold here.

In series [1] the test system is Mus musculus. The experiment in a line: Neurotoxicity in mouse assessed as motor impairment at 30 mg/kg, ip after 0.5 hrs by rotarod test. Format: toxicity, organism-based. Conditions: in vivo. Further details: dose 30 mg/kg, route intraperitoneal. The method, boiled down:
(§1)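 Swiss albino mice (20-24 g) were dosed ip with a suspension in 30% aqueous PEG 400 and tested 0.5 h or 4 h later. They were placed on a knurled wooden rod 1 inch in diameter, rotating at 6 rpm. Toxicity meant failure to stay on the rod for at least 1 min in each of three trials. Scored as number toxic/number tested (4 mice at 0.5 h, 2 at 4 h).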

For series [2], the system named is Mus musculus. Kind of series: Neurotoxicity in mouse assessed as motor impairment at 100 mg/kg, ip after 0.5 hrs by rotarod test. The note with it: in vivo. Format: toxicity, organism-based. Further details: dose 100 mg/kg, route intraperitoneal. Put shortly: as §1
For series [3], the system named is Mus musculus. Kind of series: Neurotoxicity in mouse assessed as motor impairment at 30 mg/kg, ip after 4 hrs by rotarod test. Further details: dose 30 mg/kg, route intraperitoneal. Type of series: toxicity, organism-based. Conditions: in vivo. Put shortly:
as §1

Series [4] concerns Mus musculus. The experiment in a line: Neurotoxicity in mouse assessed as motor impairment at 100 mg/kg, ip after 4 hrs by rotarod test. Format: toxicity, organism-based. Further details: dose 100 mg/kg, route intraperitoneal. Conditions: in vivo. Put shortly:
as §1
(In general: Falling from the rotarod earlier than controls is read as motor impairment.)

Series [5] relates to Mus musculus. The experiment in a line: Neurotoxicity in mouse assessed as mortality at 300 mg/kg, ip after 0.5 hrs by rotarod test. Further details: dose 300 mg/kg, route intraperitoneal. Format: toxicity, organism-based. Conditions: in vivo.
The subject of series [6] is Mus musculus. Kind of series: Neurotoxicity in mouse assessed as mortality at 300 mg/kg, ip after 4 hrs by rotarod test. Format: toxicity, organism-based. Further details: dose 300 mg/kg, route intraperitoneal. Conditions: in vivo.
Series [7] concerns Mus musculus. The experiment in a line: Anticonvulsant activity in mouse assessed as protection against maximal electroshock-induced seizures at 30 mg/kg, ip after 0.5 hrs. Type of series: functional, organism-based. Further details: dose 30 mg/kg. Put shortly: (§2)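 Swiss albino mice (20-24 g) received an ip suspension in 30% aqueous PEG 400 and were tested 0.5 h and 4 h after dosing. Shock was delivered through corneal electrodes from a constant current unit, with 0.9% saline dropped into the eyes first. Protection meant abolition of the hind limb tonic extension. Scored as number protected/number tested, one mouse per dose and time.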

For series [8], the system named is Mus musculus. The experiment in a line: Anticonvulsant activity in mouse assessed as protection against maximal electroshock-induced seizures at 100 mg/kg, ip after 0.5 hrs. Type of series: functional, organism-based. Further details: dose 100 mg/kg. The method, boiled down:
as §2

In series [9] the test system is Mus musculus. Kind of series: Anticonvulsant activity in mouse assessed as protection against maximal electroshock-induced seizures at 300 mg/kg, ip after 0.5 hrs. Type of series: functional, organism-based. Further details: dose 300 mg/kg. Put shortly:
as §2
(In general: In the maximal electroshock model the usual endpoint is tonic extension of the hind limbs.)

Series [10] concerns Mus musculus. Kind of series: Anticonvulsant activity in mouse assessed as protection against maximal electroshock-induced seizures at 30 mg/kg, ip after 4 hrs. Further details: dose 30 mg/kg. Format: functional, organism-based. The method, boiled down: as §2
Series [11] concerns Mus musculus. The experiment in a line: Anticonvulsant activity in mouse assessed as protection against maximal electroshock-induced seizures at 100 mg/kg, ip after 4 hrs. Type of series: functional, organism-based. Further details: dose 100 mg/kg. The method, boiled down:
as §2

The test system of series [12] is Mus musculus. Kind of series: Anticonvulsant activity in mouse assessed as protection against maximal electroshock-induced seizures at 300 mg/kg, ip after 4 hrs. Format: functional, organism-based. Further details: dose 300 mg/kg. The method, boiled down: as §2
Series [13] relates to Mus musculus. The experiment in a line: Anticonvulsant activity in mouse assessed as protection against subcutaneous pentylenetetrazole-induced seizures at 30 mg/kg, ip after 0.5 hrs. Type of series: functional, organism-based. Further details: dose 30 mg/kg. Put shortly: (§3)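 Swiss albino mice (20-24 g) were dosed ip with a suspension in 30% aqueous PEG 400 and challenged 0.5 h or 4 h later. Protection meant no threshold seizure (clonic spasms lasting at least 5 s). Scored as number protected/number tested, one mouse per dose and time.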

For series [14], the system named is Mus musculus. The experiment in a line: Anticonvulsant activity in mouse assessed as protection against subcutaneous pentylenetetrazole-induced seizures at 100 mg/kg, ip after 0.5 hrs. Type of series: functional, organism-based. Further details: dose 100 mg/kg. The method, boiled down:
as §3

Series [15] deals with Mus musculus. The experiment in a line: Anticonvulsant activity in mouse assessed as protection against subcutaneous pentylenetetrazole-induced seizures at 300 mg/kg, ip after 0.5 hrs. Format: functional, organism-based. Further details: dose 300 mg/kg. Put shortly:
as §3

Series [16] deals with Mus musculus. Kind of series: Anticonvulsant activity in mouse assessed as protection against subcutaneous pentylenetetrazole-induced seizures at 30 mg/kg, ip after 4 hrs. Format: functional, organism-based. Further details: dose 30 mg/kg. Put shortly: as §3
Series [17] deals with Mus musculus. Kind of series: Anticonvulsant activity in mouse assessed as protection against subcutaneous pentylenetetrazole-induced seizures at 100 mg/kg, ip after 4 hrs. Type of series: functional, organism-based. Further details: dose 100 mg/kg. Put shortly: as §3
Series [18] deals with Mus musculus. Kind of series: Neurotoxicity in mouse assessed as motor impairment at 300 mg/kg, ip after 0.5 hrs by rotarod test. Further details: dose 300 mg/kg, route intraperitoneal. Format: toxicity, organism-based. The note with it: in vivo. Put shortly: as §1
Series [19] deals with Mus musculus. Kind of series: Neurotoxicity in mouse assessed as motor impairment at 300 mg/kg, ip after 4 hrs by rotarod test. Further details: dose 300 mg/kg, route intraperitoneal. The note with it: in vivo. Format: toxicity, organism-based. The method, boiled down: as §1
Series [20] relates to Mus musculus. Kind of series: Anticonvulsant activity in mouse assessed as protection against subcutaneous pentylenetetrazole-induced seizures at 300 mg/kg, ip after 4 hrs. Further details: dose 300 mg/kg. Type of series: functional, organism-based. Put shortly: as §3

Calls of active or inactive are those of the source.

With `O=C(CCC(=O)c1ccccc1)O/N=C(\Cn1ccnc1)c1ccc2ccccc2c1`, the Activity entry with Mus musculus [1] was “Non-toxic”; in the series with Mus musculus [2], “Non-toxic”; in the series on Mus musculus [3], “Non-toxic”; in the series on Mus musculus [4] it was “Non-toxic”; in the series on Mus musculus [5] it was “Toxic”; with Mus musculus [6] it was “Toxic”. Besides, the outcome in the series on Mus musculus [7], in the series on Mus musculus [8], with Mus musculus [10] and with Mus musculus [11] was Active. The result in the series with Mus musculus [9], in the series with Mus musculus [12], in the series with Mus musculus [13], in the series on Mus musculus [14], in the series with Mus musculus [15] and in the series on Mus musculus [16] was inactive. In the series with Mus musculus [17], the outcome was inactive.

Consider `O=C1NC(=O)C(c2ccccc2)(c2ccccc2)N1` [PHENYTOIN], for which the Activity entry in the series on Mus musculus [1] is “Non-toxic”; with Mus musculus [2] it was “Non-toxic”; in the series on Mus musculus [18], “Toxic”; with Mus musculus [3] it was “Non-toxic”; in the series with Mus musculus [4], “Toxic”; with Mus musculus [19] it was “Toxic”. Besides, the outcome in the series with Mus musculus [7], in the series on Mus musculus [8], in the series on Mus musculus [9], in the series with Mus musculus [10], in the series with Mus musculus [11] and in the series with Mus musculus [12] was Active. Further, the outcome in the series on Mus musculus [13], in the series with Mus musculus [14], with Mus musculus [15], with Mus musculus [16], in the series on Mus musculus [20] and with Mus musculus [17] was inactive.

Consider `CCCC(CCC)C(=O)ON=C(Cn1ccnc1)c1ccc2ccccc2c1.Cl` (mixture of isomers), for which the Activity result in the series with Mus musculus [1], in the series with Mus musculus [2], with Mus musculus [18], in the series with Mus musculus [3], in the series with Mus musculus [4] and with Mus musculus [19] was “Non-toxic” throughout. Also, the result in the series with Mus musculus [7], in the series on Mus musculus [8], with Mus musculus [9], with Mus musculus [12], in the series on Mus musculus [15] and in the series on Mus musculus [20] was Active. Moreover, the result in the series with Mus musculus [10], in the series with Mus musculus [11], in the series with Mus musculus [13], in the series with Mus musculus [14], with Mus musculus [16] and with Mus musculus [17] was inactive.

As for `Cc1cccc(C(=O)O/N=C(\Cn2ccnc2)c2ccc3ccccc3c2)c1`, the Activity result with Mus musculus [1], in the series on Mus musculus [2], in the series on Mus musculus [18], in the series on Mus musculus [3], with Mus musculus [4] and in the series on Mus musculus [19] was “Non-toxic” in each case. For the same compound, the result with Mus musculus [7], with Mus musculus [8], in the series on Mus musculus [9], in the series with Mus musculus [10], in the series on Mus musculus [11] and with Mus musculus [12] was inactive. For the same compound, the result in the series with Mus musculus [13], with Mus musculus [14], with Mus musculus [16] and in the series with Mus musculus [17] was inactive. Besides, the result in the series with Mus musculus [15] and in the series on Mus musculus [20] was Active.

`O=C(O/N=C(\Cn1ccnc1)c1ccc2ccccc2c1)c1cccc([N+](=O)[O-])c1`: the Activity entry in the series with Mus musculus [1], with Mus musculus [2], with Mus musculus [18], in the series on Mus musculus [3], in the series on Mus musculus [4] and in the series on Mus musculus [19] was “Non-toxic” in each case. The result with Mus musculus [7], in the series on Mus musculus [8], with Mus musculus [9], in the series on Mus musculus [10], with Mus musculus [11] and in the series on Mus musculus [13] was inactive. Also, the result with Mus musculus [14], in the series on Mus musculus [15], in the series on Mus musculus [16], in the series on Mus musculus [20] and in the series on Mus musculus [17] was inactive. For the same compound, the outcome in the series on Mus musculus [12] was Active.

Consider `C/C=C(\C)C(=O)O/N=C(\Cn1ccnc1)c1ccc2ccccc2c1.Cl`, for which the Activity result with Mus musculus [1], in the series on Mus musculus [2], with Mus musculus [18], in the series on Mus musculus [3], in the series with Mus musculus [4] and with Mus musculus [19] was “Non-toxic” each time. Besides, the result with Mus musculus [7], with Mus musculus [8], in the series with Mus musculus [9], in the series with Mus musculus [10], in the series on Mus musculus [11] and with Mus musculus [12] was inactive. In addition, the result in the series with Mus musculus [13], in the series with Mus musculus [14], in the series on Mus musculus [15], with Mus musculus [16] and with Mus musculus [17] was inactive. In addition, the outcome in the series with Mus musculus [20] was Active.

Regarding `Cl.O=C(ON=C(Cn1ccnc1)c1ccc2ccccc2c1)C1CCCCC1` (mixture of isomers), the Activity result in the series on Mus musculus [1], in the series with Mus musculus [2], in the series with Mus musculus [18], in the series with Mus musculus [3], in the series on Mus musculus [4] and in the series with Mus musculus [19] was “Non-toxic” in each case. The outcome in the series on Mus musculus [7], in the series with Mus musculus [10], in the series with Mus musculus [11], in the series with Mus musculus [12], with Mus musculus [13] and with Mus musculus [16] was inactive. Also, the result in the series with Mus musculus [20] and in the series with Mus musculus [17] was inactive. Moreover, the outcome in the series on Mus musculus [8], in the series with Mus musculus [9], in the series with Mus musculus [14] and in the series on Mus musculus [15] was Active.

For the compound `CCC(=O)O/N=C(\Cn1ccnc1)c1ccc2ccccc2c1.Cl`, the Activity entry in the series on Mus musculus [1], in the series on Mus musculus [2], with Mus musculus [18], in the series on Mus musculus [3], in the series on Mus musculus [4] and in the series with Mus musculus [19] was “Non-toxic” throughout. Also, the result in the series on Mus musculus [7], with Mus musculus [10], in the series with Mus musculus [11], in the series on Mus musculus [12], in the series on Mus musculus [13] and with Mus musculus [14] was inactive. Also, the outcome in the series on Mus musculus [16], with Mus musculus [20] and in the series on Mus musculus [17] was inactive. The outcome in the series on Mus musculus [8], with Mus musculus [9] and with Mus musculus [15] was Active.

Take `CC(C)CC(=O)O/N=C(\Cn1ccnc1)c1ccc2ccccc2c1.Cl`: the Activity result in the series on Mus musculus [1], in the series on Mus musculus [2], in the series on Mus musculus [18], in the series on Mus musculus [3], in the series on Mus musculus [4] and in the series on Mus musculus [19] was “Non-toxic” each time. In addition, the result with Mus musculus [7], in the series with Mus musculus [10], in the series on Mus musculus [13], in the series with Mus musculus [14], in the series on Mus musculus [15] and with Mus musculus [16] was inactive. The result in the series with Mus musculus [20] and with Mus musculus [17] was inactive. Moreover, the result in the series on Mus musculus [8], in the series on Mus musculus [9], with Mus musculus [11] and in the series on Mus musculus [12] was Active.
